Active and inactive are the calls of the source. The calls are words filed in the database; no cut-off is given here.
tested on: Mus musculus; test: Anticonvulsant activity in albino CF-1 mouse assessed as protection against 6 Hz psychomotor seizure at 100 mg/kg, ip after 1 hr by minimal clonic seizure test; type: functional; settings: not given
Method in brief: (§1)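 Male CF-1 albino mice (18–25 g) given compound i.p., suspended in 0.5% methyl cellulose, 100 mg/kg in screen. Four mice per time point challenged at 0.25, 0.5, 1.0, 2.0 and 4.0 h via corneal electrodes (32 mA, 3 s, 6 Hz). Protection = absence of psychomotor seizure (minimal clonic phase, automatistic behaviours). Scored as animals protected/tested.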

Row | Compound | Activity
1 | S=C(N/N=C/c1ccc(Oc2ccc(Br)cc2)cc1)Nc1ccccc1 | Active
2 | O=[N+]([O-])c1ccc(Oc2ccc(/C=N/NC(=S)Nc3ccc(F)cc3)cc2)cc1 | Active
3 | Cc1ccc(Oc2ccc(/C=N/NC(=S)Nc3ccc(Br)cc3)cc2)cc1 | Active
4 | Fc1ccc(Oc2ccc(/C=N/NC(=S)Nc3ccccc3)cc2)cc1 | Active
5 | Fc1ccc(NC(=S)N/N=C/c2ccc(Oc3ccccc3)cc2)cc1 | inactive
6 | Fc1ccc(NC(=S)N/N=C/c2ccc(Oc3ccc(Br)cc3)cc2)cc1 | inactive
7 | Cc1ccc(Oc2ccc(/C=N/NC(=S)Nc3ccc(F)cc3)cc2)cc1 | inactive
8 | Fc1ccc(Oc2ccc(/C=N/NC(=S)Nc3ccc(Cl)cc3)cc2)cc1 | inactive
9 | Fc1ccc(NC(=S)N/N=C/c2ccc(Oc3ccc(F)cc3)cc2)cc1 | inactive
10 | Cc1cc(Oc2ccc(/C=N/NC(=S)Nc3ccccc3)cc2)ccc1Cl | inactive
11 | Cc1cc(Oc2ccc(/C=N/NC(=S)Nc3ccc(F)cc3)cc2)ccc1Cl | Active

same assay, conditions: route intraperitoneal

Row | Compound | Activity [%]
12 | Cc1cc(Oc2ccc(/C=N/NC(=S)Nc3ccc(Cl)cc3)cc2)ccc1Cl | 50

tested on: Mus musculus; test: Anticonvulsant activity in albino CF-1 mouse assessed as protection against 6 Hz psychomotor seizure at 100 mg/kg, ip after 0.5 hrs by minimal clonic seizure test; type: functional; settings: not given; method in brief: as §1

Row | Compound | Activity
13 | S=C(N/N=C/c1ccc(Oc2ccc(Br)cc2)cc1)Nc1ccccc1 | Active
14 | Cc1ccc(Oc2ccc(/C=N/NC(=S)Nc3ccc(Br)cc3)cc2)cc1 | Active
15 | Fc1ccc(Oc2ccc(/C=N/NC(=S)Nc3ccccc3)cc2)cc1 | inactive
16 | Fc1ccc(NC(=S)N/N=C/c2ccc(Oc3ccccc3)cc2)cc1 | Active
17 | Fc1ccc(NC(=S)N/N=C/c2ccc(Oc3ccc(Br)cc3)cc2)cc1 | Active
18 | Fc1ccc(Oc2ccc(/C=N/NC(=S)Nc3ccc(Cl)cc3)cc2)cc1 | Active
19 | Fc1ccc(NC(=S)N/N=C/c2ccc(Oc3ccc(F)cc3)cc2)cc1 | Active
20 | Cc1cc(Oc2ccc(/C=N/NC(=S)Nc3ccccc3)cc2)ccc1Cl | Active
21 | Cc1cc(Oc2ccc(/C=N/NC(=S)Nc3ccc(Cl)cc3)cc2)ccc1Cl | Active
22 | Cc1cc(Oc2ccc(/C=N/NC(=S)Nc3ccc(F)cc3)cc2)ccc1Cl | Active

same assay, conditions: route intraperitoneal

Row | Compound | Activity [%]
23 | O=[N+]([O-])c1ccc(Oc2ccc(/C=N/NC(=S)Nc3ccc(F)cc3)cc2)cc1 | 50
24 | Cc1ccc(Oc2ccc(/C=N/NC(=S)Nc3ccc(F)cc3)cc2)cc1 | 50

tested on: Mus musculus; test: Anticonvulsant activity in albino CF-1 mouse assessed as protection against 6 Hz psychomotor seizure at 100 mg/kg, ip after 0.25 hrs by minimal clonic seizure test; type: functional; settings: not given; method in brief: as §1

Row | Compound | Activity
25 | S=C(N/N=C/c1ccc(Oc2ccc(Br)cc2)cc1)Nc1ccccc1 | inactive
26 | O=[N+]([O-])c1ccc(Oc2ccc(/C=N/NC(=S)Nc3ccc(F)cc3)cc2)cc1 | inactive
27 | Cc1ccc(Oc2ccc(/C=N/NC(=S)Nc3ccc(Br)cc3)cc2)cc1 | inactive
28 | Fc1ccc(Oc2ccc(/C=N/NC(=S)Nc3ccccc3)cc2)cc1 | inactive
29 | Fc1ccc(NC(=S)N/N=C/c2ccc(Oc3ccccc3)cc2)cc1 | Active
30 | Fc1ccc(NC(=S)N/N=C/c2ccc(Oc3ccc(Br)cc3)cc2)cc1 | inactive
31 | Cc1ccc(Oc2ccc(/C=N/NC(=S)Nc3ccc(F)cc3)cc2)cc1 | Active
32 | Fc1ccc(Oc2ccc(/C=N/NC(=S)Nc3ccc(Cl)cc3)cc2)cc1 | Active
33 | Cc1cc(Oc2ccc(/C=N/NC(=S)Nc3ccccc3)cc2)ccc1Cl | inactive
34 | Cc1cc(Oc2ccc(/C=N/NC(=S)Nc3ccc(Cl)cc3)cc2)ccc1Cl | inactive
35 | Cc1cc(Oc2ccc(/C=N/NC(=S)Nc3ccc(F)cc3)cc2)ccc1Cl | inactive

same assay, conditions: route intraperitoneal

Row | Compound | Activity [%]
36 | Fc1ccc(NC(=S)N/N=C/c2ccc(Oc3ccc(F)cc3)cc2)cc1 | 50

tested on: Mus musculus; test: Neurotoxicity in albino CF-1 mouse assessed as minimum motor impairment at 300 mg/kg, ip after 4 hrs by rotarod test; type: toxicity, organism-based; parameters: dose 300 mg/kg, route intraperitoneal; settings: in vivo
Method in brief: (§2)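 Minimal motor impairment assessed in male CF-1 albino mice (18–25 g) at 0.5 and 4 h after i.p. doses of 30, 100 and 300 mg/kg, given in 0.5% methyl cellulose. Minimum dose toxic in half or more of mice recorded.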

Row | Compound | Activity
37 | S=C(N/N=C/c1ccc(Oc2ccc(Br)cc2)cc1)Nc1ccccc1 | Non-toxic
38 | S=C(N/N=C/c1ccc(Oc2ccc3ccccc3c2)cc1)Nc1ccc(Cl)cc1 | Non-toxic
39 | O=[N+]([O-])c1ccc(Oc2ccc(/C=N/NC(=S)Nc3ccccc3)cc2)cc1 | Non-toxic
40 | O=[N+]([O-])c1ccc(Oc2ccc(/C=N/NC(=S)Nc3ccc(Cl)cc3)cc2)cc1 | Non-toxic
41 | O=[N+]([O-])c1ccc(Oc2ccc(/C=N/NC(=S)Nc3ccc(F)cc3)cc2)cc1 | Non-toxic
42 | Cc1ccc(Oc2ccc(/C=N/NC(=S)Nc3ccc(Br)cc3)cc2)cc1 | Non-toxic
43 | Fc1ccc(Oc2ccc(/C=N/NC(=S)Nc3ccccc3)cc2)cc1 | Non-toxic
44 | Fc1ccc(NC(=S)N/N=C/c2ccc(Oc3ccccc3)cc2)cc1 | Non-toxic
45 | Fc1ccc(NC(=S)N/N=C/c2ccc(Oc3ccc(Br)cc3)cc2)cc1 | Non-toxic
46 | Cc1ccc(Oc2ccc(/C=N/NC(=S)Nc3ccc(F)cc3)cc2)cc1 | Non-toxic
47 | Fc1ccc(Oc2ccc(/C=N/NC(=S)Nc3ccc(Cl)cc3)cc2)cc1 | Non-toxic
48 | Fc1ccc(NC(=S)N/N=C/c2ccc(Oc3ccc(F)cc3)cc2)cc1 | Non-toxic
49 | Cc1cc(Oc2ccc(/C=N/NC(=S)Nc3ccccc3)cc2)ccc1Cl | Non-toxic
50 | Cc1cc(Oc2ccc(/C=N/NC(=S)Nc3ccc(Cl)cc3)cc2)ccc1Cl | Non-toxic
51 | Cc1cc(Oc2ccc(/C=N/NC(=S)Nc3ccc(F)cc3)cc2)ccc1Cl | Non-toxic

tested on: Mus musculus; test: Anticonvulsant activity in albino CF-1 mouse assessed as protection against 6 Hz psychomotor seizure at 100 mg/kg, ip after 4 hrs by minimal clonic seizure test; type: functional, organism-based; parameters: dose 100 mg/kg; settings: not given; method in brief: as §1

Row | Compound | Activity
52 | S=C(N/N=C/c1ccc(Oc2ccc(Br)cc2)cc1)Nc1ccccc1 | inactive
53 | O=[N+]([O-])c1ccc(Oc2ccc(/C=N/NC(=S)Nc3ccc(F)cc3)cc2)cc1 | inactive
54 | Cc1ccc(Oc2ccc(/C=N/NC(=S)Nc3ccc(Br)cc3)cc2)cc1 | inactive
55 | Fc1ccc(Oc2ccc(/C=N/NC(=S)Nc3ccccc3)cc2)cc1 | inactive
56 | Fc1ccc(NC(=S)N/N=C/c2ccc(Oc3ccccc3)cc2)cc1 | inactive
57 | Fc1ccc(NC(=S)N/N=C/c2ccc(Oc3ccc(Br)cc3)cc2)cc1 | inactive
58 | Cc1ccc(Oc2ccc(/C=N/NC(=S)Nc3ccc(F)cc3)cc2)cc1 | inactive
59 | Fc1ccc(Oc2ccc(/C=N/NC(=S)Nc3ccc(Cl)cc3)cc2)cc1 | Active
60 | Fc1ccc(NC(=S)N/N=C/c2ccc(Oc3ccc(F)cc3)cc2)cc1 | inactive
61 | Cc1cc(Oc2ccc(/C=N/NC(=S)Nc3ccccc3)cc2)ccc1Cl | inactive
62 | Cc1cc(Oc2ccc(/C=N/NC(=S)Nc3ccc(Cl)cc3)cc2)ccc1Cl | inactive
63 | Cc1cc(Oc2ccc(/C=N/NC(=S)Nc3ccc(F)cc3)cc2)ccc1Cl | inactive

tested on: not listed separately; test: Octanol-phosphate buffer partition coefficient, log P of the compound at 5 mg after 24 hrs by UV spectroscopic analysis; type: physicochemical; settings: not given
Method in brief: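 5 mg compound added to 10 mL octanol plus 10 mL phosphate buffer in a stoppered tube. Mixture shaken mechanically 24 h at room temperature, then left 6 h in a separating funnel to equilibrate.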

Row | logP at 24 h | Compound
64 | 4.89 | O=[N+]([O-])c1ccc(Oc2ccc(/C=N/NC(=S)Nc3ccc(F)cc3)cc2)cc1
65 | 6.17 | Cc1ccc(Oc2ccc(/C=N/NC(=S)Nc3ccc(Br)cc3)cc2)cc1
66 | 5.09 | Fc1ccc(NC(=S)N/N=C/c2ccc(Oc3ccccc3)cc2)cc1
67 | 5.88 | Fc1ccc(NC(=S)N/N=C/c2ccc(Oc3ccc(Br)cc3)cc2)cc1
68 | 5.48 | Cc1ccc(Oc2ccc(/C=N/NC(=S)Nc3ccc(F)cc3)cc2)cc1
69 | 5.84 | Fc1ccc(Oc2ccc(/C=N/NC(=S)Nc3ccc(Cl)cc3)cc2)cc1
70 | 5.19 | Fc1ccc(NC(=S)N/N=C/c2ccc(Oc3ccc(F)cc3)cc2)cc1
71 | 6.07 | Cc1cc(Oc2ccc(/C=N/NC(=S)Nc3ccc(F)cc3)cc2)ccc1Cl

Second part, the compound before the results:

Row | Compound | logP at 24 h
72 | S=C(N/N=C/c1ccc(Oc2ccc(Br)cc2)cc1)Nc1ccccc1 | 5.62
73 | S=C(N/N=C/c1ccc(Oc2ccc3ccccc3c2)cc1)Nc1ccc(Cl)cc1 | 6.96
74 | O=[N+]([O-])c1ccc(Oc2ccc(/C=N/NC(=S)Nc3ccccc3)cc2)cc1 | 4.95
75 | O=[N+]([O-])c1ccc(Oc2ccc(/C=N/NC(=S)Nc3ccc(Cl)cc3)cc2)cc1 | 5.52
76 | Fc1ccc(Oc2ccc(/C=N/NC(=S)Nc3ccccc3)cc2)cc1 | 5.09
77 | Cc1cc(Oc2ccc(/C=N/NC(=S)Nc3ccccc3)cc2)ccc1Cl | 6.03
78 | Cc1cc(Oc2ccc(/C=N/NC(=S)Nc3ccc(Cl)cc3)cc2)ccc1Cl | 6.59

tested on: Mus musculus; test: Neurotoxicity in albino CF-1 mouse assessed as minimum motor impairment at 300 mg/kg, ip after 0.5 hrs by rotarod test; type: toxicity, organism-based; parameters: dose 300 mg/kg, route intraperitoneal; settings: in vivo; method in brief: as §2

Row | Compound | Activity
79 | S=C(N/N=C/c1ccc(Oc2ccc(Br)cc2)cc1)Nc1ccccc1 | Non-toxic
80 | S=C(N/N=C/c1ccc(Oc2ccc3ccccc3c2)cc1)Nc1ccc(Cl)cc1 | Non-toxic
81 | O=[N+]([O-])c1ccc(Oc2ccc(/C=N/NC(=S)Nc3ccccc3)cc2)cc1 | Non-toxic
82 | O=[N+]([O-])c1ccc(Oc2ccc(/C=N/NC(=S)Nc3ccc(Cl)cc3)cc2)cc1 | Non-toxic
83 | O=[N+]([O-])c1ccc(Oc2ccc(/C=N/NC(=S)Nc3ccc(F)cc3)cc2)cc1 | Non-toxic
84 | Cc1ccc(Oc2ccc(/C=N/NC(=S)Nc3ccc(Br)cc3)cc2)cc1 | Non-toxic
85 | Fc1ccc(Oc2ccc(/C=N/NC(=S)Nc3ccccc3)cc2)cc1 | Non-toxic
86 | Fc1ccc(NC(=S)N/N=C/c2ccc(Oc3ccccc3)cc2)cc1 | Non-toxic
87 | Fc1ccc(NC(=S)N/N=C/c2ccc(Oc3ccc(Br)cc3)cc2)cc1 | Non-toxic
88 | Cc1ccc(Oc2ccc(/C=N/NC(=S)Nc3ccc(F)cc3)cc2)cc1 | Non-toxic
89 | Fc1ccc(Oc2ccc(/C=N/NC(=S)Nc3ccc(Cl)cc3)cc2)cc1 | Non-toxic
90 | Fc1ccc(NC(=S)N/N=C/c2ccc(Oc3ccc(F)cc3)cc2)cc1 | Non-toxic
91 | Cc1cc(Oc2ccc(/C=N/NC(=S)Nc3ccccc3)cc2)ccc1Cl | Non-toxic
92 | Cc1cc(Oc2ccc(/C=N/NC(=S)Nc3ccc(Cl)cc3)cc2)ccc1Cl | Non-toxic
93 | Cc1cc(Oc2ccc(/C=N/NC(=S)Nc3ccc(F)cc3)cc2)ccc1Cl | Non-toxic

tested on: Mus musculus; test: Anticonvulsant activity in albino CF-1 mouse assessed as protection against 6 Hz psychomotor seizure at 100 mg/kg, ip after 2 hrs by minimal clonic seizure test; type: functional; settings: not given; method in brief: as §1

Row | Compound | Activity
94 | S=C(N/N=C/c1ccc(Oc2ccc(Br)cc2)cc1)Nc1ccccc1 | Active
95 | O=[N+]([O-])c1ccc(Oc2ccc(/C=N/NC(=S)Nc3ccc(F)cc3)cc2)cc1 | inactive
96 | Cc1ccc(Oc2ccc(/C=N/NC(=S)Nc3ccc(Br)cc3)cc2)cc1 | inactive
97 | Fc1ccc(Oc2ccc(/C=N/NC(=S)Nc3ccccc3)cc2)cc1 | inactive
98 | Fc1ccc(NC(=S)N/N=C/c2ccc(Oc3ccccc3)cc2)cc1 | inactive
99 | Fc1ccc(NC(=S)N/N=C/c2ccc(Oc3ccc(Br)cc3)cc2)cc1 | inactive
100 | Cc1ccc(Oc2ccc(/C=N/NC(=S)Nc3ccc(F)cc3)cc2)cc1 | inactive
101 | Fc1ccc(Oc2ccc(/C=N/NC(=S)Nc3ccc(Cl)cc3)cc2)cc1 | Active
102 | Fc1ccc(NC(=S)N/N=C/c2ccc(Oc3ccc(F)cc3)cc2)cc1 | Active
103 | Cc1cc(Oc2ccc(/C=N/NC(=S)Nc3ccccc3)cc2)ccc1Cl | inactive
104 | Cc1cc(Oc2ccc(/C=N/NC(=S)Nc3ccc(F)cc3)cc2)ccc1Cl | inactive

same assay, conditions: route intraperitoneal

Row | Compound | Activity [%]
105 | Cc1cc(Oc2ccc(/C=N/NC(=S)Nc3ccc(Cl)cc3)cc2)ccc1Cl | 50
